Source: ChEMBL document CHEMBL1138602, “Discovery of sodium 6-[(5-chloro-2-{[(4-chloro-2-fluorophenyl)methyl]oxy}phenyl)methyl]-2-pyridinecarboxylate (GSK269984A) an EP(1) receptor antagonist for the treatment of inflammatory pain” (Bioorg Med Chem Lett, 2009)

Columns and labels:
[1] = Drug level in brain of complete Freund's adjuvant-induced rat inflammatory pain model at 3 mg/kg, po administered after 23 hrs of adjuvant challenge measured after 1 hr; format: ADME, organism-based; set-up: dose 3 mg/kg, route oral; details: read-out: Drug uptake
Procedure, shortened: (§1)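 CFA rat study: oral doses of 1, 3 or 10 mg/kg given 23 h after intraplantar adjuvant, samples 1 h post-dose. Blood values are the mean from seven animals. Brain values are the mean from three animals.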

[2] = Permeability from apical to basolateral side of dog MDCK2 cells over expressing MDR1 after 1 hr; format: ADME, cell-based, Canis lupus familiaris, MDCK-II; details: MDCK-MDR1, read-out: permeability
Procedure, shortened: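 MDCKII-MDR1 Pgp permeability assay; apical-to-basolateral Pexact permeability in nm/s, with efflux ratio also determined.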

[3] = Ratio of drug level in brain to blood of rat at 0.5 mg/kg/hr administered by infusion for 12 hrs; details: brain and blood, intravenous
[4] = Drug level in rat blood at 0.5 mg/kg/hr administered by infusion for 12 hrs; format: ADME, organism-based; details: intravenous, read-out: Drug uptake
Procedure, shortened: (§2)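 Steady-state 12 h infusion at 5 mL/kg/h to reach a target dose of 0.5 mg/kg/h; blood and brain concentrations measured. Data are the mean from three animals.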

[5] = target: T1, Prostaglandin G/H synthase 2 (Homo sapiens, UniProt P35354); assay: Inhibition of COX2
T1 sequence (P35354 whole entry): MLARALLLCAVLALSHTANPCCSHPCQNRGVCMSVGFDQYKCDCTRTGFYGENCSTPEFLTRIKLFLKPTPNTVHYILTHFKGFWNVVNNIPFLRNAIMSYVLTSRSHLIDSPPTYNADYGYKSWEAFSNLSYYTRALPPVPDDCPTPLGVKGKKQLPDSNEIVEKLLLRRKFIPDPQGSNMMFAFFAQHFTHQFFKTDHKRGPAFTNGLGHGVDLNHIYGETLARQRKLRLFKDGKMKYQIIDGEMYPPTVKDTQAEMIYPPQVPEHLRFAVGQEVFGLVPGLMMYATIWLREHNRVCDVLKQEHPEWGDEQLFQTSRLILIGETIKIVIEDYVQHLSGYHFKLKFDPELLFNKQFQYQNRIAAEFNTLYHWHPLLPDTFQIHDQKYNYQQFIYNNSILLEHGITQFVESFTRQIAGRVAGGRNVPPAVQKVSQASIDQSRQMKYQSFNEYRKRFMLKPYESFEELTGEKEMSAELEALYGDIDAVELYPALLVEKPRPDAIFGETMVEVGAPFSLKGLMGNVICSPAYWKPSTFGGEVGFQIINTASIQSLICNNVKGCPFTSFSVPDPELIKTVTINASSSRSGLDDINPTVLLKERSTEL

[6] = Drug level in blood of complete Freund's adjuvant-induced rat inflammatory pain model at 10 mg/kg, po administered after 23 hrs of adjuvant challenge measured after 1 hr; format: ADME, organism-based; set-up: dose 10 mg/kg, route oral; details: read-out: Drug uptake; procedure, shortened: as §1
[7] = Solubility in FeSSIF after 0.5 hrs; format: physicochemical
Procedure, shortened: (§3)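 Solubility determined in water, FaSSIF and FeSSIF, all read at the 0.5 h time point.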

[8] = Ratio of drug level in brain to blood of rat at 0.5 mg/kg/hr administered by infusion for 1 hrs; details: brain and blood, intravenous
[9] = Ratio of drug level in brain to blood in complete Freund's adjuvant-induced rat inflammatory pain model at 1 mg/kg, po administered after 23 hrs of adjuvant challenge measured after 1 hr; format: ADME, organism-based; set-up: dose 1 mg/kg, route oral; details: brain and blood
Procedure, shortened: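 Rat CFA inflammatory pain model: oral dosing at 1, 3 or 10 mg/kg 23 h after intraplantar adjuvant; blood and brain sampled 1 h post-dose from the same animal; Br:Bl ratio is the mean from three animals.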

[10] = Half life in cynomolgus monkey at 1 mg/kg administered by intravenous infusion for 1 hr; format: ADME, organism-based, Macaca fascicularis; set-up: dose 1 mg/kg, route intravenous; details: in vivo
Procedure, shortened: (§4)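 Intravenous administration as a 1 h infusion of a 1 mg/kg dose. Rats were male Sprague-Dawley; dogs were beagle; monkeys were cynomolgus. Blood clearance, Vss and half-life determined.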

[11] = Clearance in Sprague-Dawley rat blood at 1 mg/kg administered by intravenous infusion for 1 hr; format: ADME, organism-based; set-up: dose 1 mg/kg, route intravenous; procedure, shortened: as §4
[12] = Ratio of drug level in brain to blood of Landrace pig at 0.5 mg/kg/hr administered by infusion for 1 hrs; details: brain and blood, intravenous
[13] = Drug level in rat blood at 0.5 mg/kg/hr administered by infusion for 1 hrs; format: ADME, organism-based; details: intravenous, read-out: Drug uptake
Procedure, shortened: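 Rat given a 1 h infusion; blood and brain concentrations measured.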

[14] = Drug level in mouse brain at 0.5 mg/kg/hr administered by infusion for 12 hrs; format: ADME, organism-based; details: intravenous, read-out: Drug uptake; procedure, shortened: as §2
[15] = target: Cytochrome P450 2C9 (Homo sapiens, UniProt P11712); assay: Inhibition of human CYP2C9; format: ADME
Chain of Cytochrome P450 2C9 (P11712 whole entry): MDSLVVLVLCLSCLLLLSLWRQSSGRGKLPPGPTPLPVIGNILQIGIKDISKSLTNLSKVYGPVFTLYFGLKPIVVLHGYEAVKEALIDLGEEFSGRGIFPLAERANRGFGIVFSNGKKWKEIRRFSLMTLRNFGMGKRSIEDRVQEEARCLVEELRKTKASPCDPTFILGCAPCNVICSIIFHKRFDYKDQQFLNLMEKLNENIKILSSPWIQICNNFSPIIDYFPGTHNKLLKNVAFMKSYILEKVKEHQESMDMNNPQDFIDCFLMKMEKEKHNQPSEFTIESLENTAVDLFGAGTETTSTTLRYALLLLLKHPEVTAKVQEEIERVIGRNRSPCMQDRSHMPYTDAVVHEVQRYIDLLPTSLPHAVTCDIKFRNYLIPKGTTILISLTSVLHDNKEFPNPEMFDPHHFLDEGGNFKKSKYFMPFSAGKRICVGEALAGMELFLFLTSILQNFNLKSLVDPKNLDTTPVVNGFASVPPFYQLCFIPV
Procedure, shortened: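 Inhibition of metabolism of fluorometric substrates (Cypex protocol); IC50 values are the mean of three experiments ± standard deviation.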

[16] = Clearance in cynomolgus monkey blood at 1 mg/kg administered by intravenous infusion for 1 hr; format: ADME, organism-based, Macaca fascicularis; set-up: dose 1 mg/kg, route intravenous; procedure, shortened: as §4
[17] = system: MDR1; assay: Permeability in dog MDCK2 cells over expressing MDR1 assessed as efflux ratio after 1 hr; details: MDCK-MDR1
[18] = Drug level in blood of complete Freund's adjuvant induced rat inflammatory pain model at 10 mg/kg, bid measured after 1 hr on day 1; format: ADME, organism-based; set-up: dose 10 mg/kg; details: read-out: Drug uptake
Procedure, shortened: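 Satellite group dosed at 10 mg/kg b.i.d. for 5 days; blood sampled 1 h post-dose on day 1 and on day 5.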

[19] = system: Hepatocyte; assay: Intrinsic clearance in human hepatocytes measured per gram of liver at 0.54 to 0.7 X 10^6 cells/ml cell density; format: ADME, cell-based
Procedure, shortened: (§5)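 Intrinsic clearance in hepatocytes expressed as mL/min/g liver. Cell densities were 0.15–0.2 × 10^6 cells/mL or 0.54–0.7 × 10^6 cells/mL.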

[20] = Intrinsic clearance in cynomolgus monkey hepatocytes measured per gram of liver at 0.54 to 0.7 X 10^6 cells/ml cell density; format: ADME, cell-based, Macaca fascicularis, Hepatocyte; procedure, shortened: as §5
[21] = target: T2, Prostaglandin E2 receptor EP3 subtype (Homo sapiens, UniProt P43115); assay: Inhibition of EP3 receptor by FLIPR assay
T2 sequence (P43115 whole entry): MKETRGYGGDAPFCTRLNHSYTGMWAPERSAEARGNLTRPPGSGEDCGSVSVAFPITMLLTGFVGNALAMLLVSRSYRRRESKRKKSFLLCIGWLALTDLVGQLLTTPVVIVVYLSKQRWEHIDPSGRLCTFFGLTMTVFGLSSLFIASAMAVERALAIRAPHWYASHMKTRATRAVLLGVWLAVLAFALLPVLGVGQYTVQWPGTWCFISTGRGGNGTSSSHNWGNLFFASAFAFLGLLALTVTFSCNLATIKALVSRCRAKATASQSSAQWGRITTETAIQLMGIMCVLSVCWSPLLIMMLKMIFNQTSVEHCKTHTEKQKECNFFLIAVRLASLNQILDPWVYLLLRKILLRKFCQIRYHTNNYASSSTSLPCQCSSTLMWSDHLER

[22] = Drug level in Landrace pig blood at 0.5 mg/kg/hr administered by infusion for 1 hrs; format: ADME, organism-based, Sus scrofa; details: intravenous, read-out: Drug uptake
Procedure, shortened: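 Landrace pig given a 1 h infusion; blood and brain concentrations measured in a single animal.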

[23] = Drug level in blood of complete Freund's adjuvant-induced rat inflammatory pain model at 1 mg/kg, po administered after 23 hrs of adjuvant challenge measured after 1 hr; format: ADME, organism-based; set-up: dose 1 mg/kg, route oral; details: read-out: Drug uptake; procedure, shortened: as §1
[24] = Drug level in rat brain at 0.5 mg/kg/hr administered by infusion for 12 hrs; format: ADME, organism-based; details: intravenous, read-out: Drug uptake; procedure, shortened: as §2
[25] = Solubility in water after 0.5 hrs; format: physicochemical; procedure, shortened: as §3
[26] = system: Hepatocyte; assay: Intrinsic clearance in rat hepatocytes measured per gram of live; format: ADME, cell-based, Liver; procedure, shortened: as §5

concentration at 1 h [1]: 175 nM
Papp A→B at 1 h [2]: 70 ×10⁻⁶ cm/s
Kp at 12 h [3]: 0.24
concentration at 12 h [4]: 955 nM
IC50 [5]: > 100 µM
concentration at 1 h [6]: 1510 nM
solubility at 0.5 h [7]: 358 µg/mL
Kp at 1 h [8]: 0.21
Kp at 1 h [9]: 0.37
half-life [10]: 36 min
clearance [11]: 19 mL/min/kg
Kp at 1 h [12]: 0.27
concentration at 1 h [13]: 1800 nM
concentration at 12 h [14]: 56 nM
IC50 [15]: 8 µM
clearance [16]: 41 mL/min/kg
efflux ratio at 1 h [17]: 0.9
concentration at 1 h [18]: 2390 nM
CL [19]: 0.7 mL/min/g
CL [20]: 2.7 mL/min/g
pKi [21]: 5.9
concentration at 1 h [22]: 2300 nM
concentration at 1 h [23]: 144 nM
concentration at 12 h [24]: 225 nM
solubility at 0.5 h [25]: 890 µg/mL
clearance [26]: 2.1 mL/min/g
SMILES: O=C([O-])c1cccc(Cc2cc(Cl)ccc2OCc2ccc(Cl)cc2F)n1.[Na+]
